Series [1] in a line: Inhibition of beta-naphthoflavone-induced Cyp1A in rat […] cell. It counts as cell-based. In a few lines: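 Enzyme source: homogenates of β-naphthoflavone-induced H4IIE rat hepatoma cells. Cyp1A activity measured as dealkylation of 3-cyano-7-ethoxycoumarin to fluorescent 3-cyano-7-hydroxycoumarin, expressed in nmol/min/mg protein. α-Naphthoflavone positive control. Dose-response to IC50; percent inhibition given at 50 µM final concentration.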

For series [2], the target named is Prostaglandin G/H synthase 1 (Homo sapiens) (UniProt P23219). The experiment in a line: Inhibition of COX1 at 100 uM. The method, boiled down: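 COX-1 (prostaglandin G/H synthase) activity followed by oxygen consumption during conversion of arachidonic acid to prostaglandins; single concentration 100 µM; IC50 only if inhibition exceeds 50%.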
Prostaglandin G/H synthase 1 (Homo sapiens), sequence (P23219 whole entry): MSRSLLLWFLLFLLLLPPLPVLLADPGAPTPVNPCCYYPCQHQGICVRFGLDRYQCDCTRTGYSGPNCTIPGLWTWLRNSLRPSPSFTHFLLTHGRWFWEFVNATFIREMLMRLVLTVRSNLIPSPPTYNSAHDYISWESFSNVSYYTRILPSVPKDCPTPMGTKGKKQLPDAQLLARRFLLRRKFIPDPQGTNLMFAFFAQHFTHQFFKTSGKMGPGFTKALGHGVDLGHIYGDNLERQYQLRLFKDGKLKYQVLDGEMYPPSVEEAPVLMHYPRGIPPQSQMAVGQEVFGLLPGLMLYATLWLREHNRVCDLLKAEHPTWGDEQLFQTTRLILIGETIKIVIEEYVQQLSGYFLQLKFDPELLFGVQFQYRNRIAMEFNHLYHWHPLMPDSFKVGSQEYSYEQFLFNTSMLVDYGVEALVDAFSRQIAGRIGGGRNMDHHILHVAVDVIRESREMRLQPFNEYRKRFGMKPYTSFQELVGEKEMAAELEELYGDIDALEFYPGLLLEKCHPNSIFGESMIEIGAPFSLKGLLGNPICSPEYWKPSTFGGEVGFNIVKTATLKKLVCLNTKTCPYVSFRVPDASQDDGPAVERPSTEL
The target of series [3] is T1, Aromatase (Homo sapiens, UniProt P11511).
T1 sequence (P11511 whole entry): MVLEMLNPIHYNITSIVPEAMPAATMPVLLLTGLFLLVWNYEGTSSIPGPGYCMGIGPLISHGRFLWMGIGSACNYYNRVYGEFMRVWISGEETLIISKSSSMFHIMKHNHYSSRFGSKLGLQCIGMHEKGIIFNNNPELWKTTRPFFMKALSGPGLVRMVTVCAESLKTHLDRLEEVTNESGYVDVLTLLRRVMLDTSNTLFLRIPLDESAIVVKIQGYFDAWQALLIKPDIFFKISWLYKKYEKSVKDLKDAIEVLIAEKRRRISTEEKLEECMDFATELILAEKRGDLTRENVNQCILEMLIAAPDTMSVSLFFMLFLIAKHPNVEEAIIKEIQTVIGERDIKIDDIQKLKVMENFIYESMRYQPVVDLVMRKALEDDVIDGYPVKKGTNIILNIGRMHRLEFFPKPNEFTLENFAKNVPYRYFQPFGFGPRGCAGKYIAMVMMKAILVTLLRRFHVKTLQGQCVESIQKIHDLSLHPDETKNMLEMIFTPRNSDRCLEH
Briefly: Inhibition of human recombinant aromatase at 50 uM.

Series [4] can be described thus: DPPH radical scavenging activity upto 250 uM. The class given is functional. The method, boiled down:
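Photometric reaction with stable DPPH free radical in microplate format, compounds up to 250 µM.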
For orientation: Loss of DPPH colour is used to gauge radical scavenging.

Series [5] in a line: Superoxide anion radical scavenging activity upto 50 uM. It counts as functional. The method, boiled down: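 Superoxide anion generated by xanthine oxidase oxidising hypoxanthine to uric acid; scavenging tested up to 50 µM.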
The nature of series [6]: Cytotoxicity against mouse Hepa 1c1c7 cells upto 400 uM. The class given is cell-based. In a few lines:
(§1)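 Hepa 1c1c7 murine hepatoma cultures exposed in parallel with the QR induction assay; tested up to 400 µM for one hydroxanthone and up to 50 µM for the others; cytotoxicity judged alongside QR specific activity.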

Series [7] has as its system Cyp1A (Rattus norvegicus). Briefly: Inhibition of beta-naphthoflavone-induced Cyp1A in rat H4IIE cell at 50 uM. Particulars: H4IIE cells with beta-naphthoflavone-induced Cyp1A.
Series [8] has as its target T1, Aromatase. Briefly: Inhibition of human recombinant aromatase.
Series [9] is described as follows: Cytotoxicity against mouse Hepa 1c1c7 cells upto 50 uM. The class given is cell-based. The method, boiled down: as §1

This note sets out measurements from ChEMBL document CHEMBL1142864, “Potential cancer chemopreventive in vitro activities of monomeric xanthone derivatives from the marine algicolous fungus Monodictys putredinis” (J Nat Prod, 2007).

Each structure is given as a SMILES string. The source made the active and inactive calls. No cut-off for these calls is given here.

For orientation: IC50 means the concentration that gives 50% inhibition. In general, inhibition refers to the percentage by which the read-out fell short of the control. `Cc1cc(C(=O)O)c2c(=O)c3c(O)cccc3oc2c1` [MONODICTYXANTHONE] yielded an IC50 in [1] of 34.8 µM. The inhibition in series [2] was < 50%. In addition, the inhibition at 50 µM on Aromatase [3] was 37%. The outcome in [4] and in series [5] was inactive.

`O=c1cc(-c2ccccc2)oc2c1ccc1ccccc12` [ALPHA-NAPHTHOFLAVONE]: the IC50 in series [1] amounted to 0.0035 µM.

For `Cc1cc(O)c2c(c1)O[C@]1(C)[C@@H](O)[C@@H](O)C[C@H](O)[C@@H]1C2=O` [MONODICTYSIN A], the IC50 in [1] is > 50 µM. The inhibition in [2] is < 50%. For the same compound, the inhibition at 50 µM on Aromatase [3] was found to be 32%; in [7], 40%. The Activity result in [6] is “Not Active”. For the same compound, the outcome in [4] and in [5] was inactive.

For the compound `Cc1cc(O)c(C(=O)c2c(O)cccc2O)c(C(=O)O)c1` [MONODICTYPHENONE], in series [1], the IC50 is > 50 µM. In series [2], the inhibition was < 50%. In addition, the values for the inhibition at 50 µM (at Aromatase [3]; in series [7]) were 25% and 28%, respectively. Besides, the outcome in series [4] and in series [5] was inactive.

On to `COc1cc(O)c2c(c1)O[C@]1(C)[C@@H](O)[C@@H](C)C[C@H](O)[C@@H]1C2=O` [MONODICTYSIN C], for which the IC50 in [1] is 3 µM; at Aromatase [8], 28.3 µM. The inhibition in [2] was < 50%. The Activity result in series [9] is listed as “Not Active”. In addition, the result in [4] and in [5] was inactive.

`C[C@H]1C[C@H](O)[C@@H]2C(=O)c3c(O)cccc3O[C@]2(C)[C@H]1O` [MONODICTYSIN B] gave an IC50 in series [1] of 23.3 µM. Further, the inhibition in series [2] is < 50%. The inhibition at 50 µM on Aromatase [3] is 9%. For the same compound, the Activity entry in series [9] is listed as “Not Active”. For the same compound, the result in series [4] and in series [5] was inactive.
